Measurements published in ChEMBL document CHEMBL2040723, “1,4-dioxane, a suitable scaffold for the development of novel M₃ muscarinic receptor antagonists” (J Med Chem, 2012).
The source made the active and inactive calls. The calls are words filed in the database; no cut-off is given here.

How the values were obtained:
[1] = biological target: T1, Muscarinic acetylcholine receptor M4 (Homo sapiens, UniProt P08173); assay: Displacement of [3H]N-methylscopolamine from human muscarinic M4 receptor expressed in CHO cells after 120 mins by scintillation counting; type: cell-based
T1 sequence (P08173 whole entry): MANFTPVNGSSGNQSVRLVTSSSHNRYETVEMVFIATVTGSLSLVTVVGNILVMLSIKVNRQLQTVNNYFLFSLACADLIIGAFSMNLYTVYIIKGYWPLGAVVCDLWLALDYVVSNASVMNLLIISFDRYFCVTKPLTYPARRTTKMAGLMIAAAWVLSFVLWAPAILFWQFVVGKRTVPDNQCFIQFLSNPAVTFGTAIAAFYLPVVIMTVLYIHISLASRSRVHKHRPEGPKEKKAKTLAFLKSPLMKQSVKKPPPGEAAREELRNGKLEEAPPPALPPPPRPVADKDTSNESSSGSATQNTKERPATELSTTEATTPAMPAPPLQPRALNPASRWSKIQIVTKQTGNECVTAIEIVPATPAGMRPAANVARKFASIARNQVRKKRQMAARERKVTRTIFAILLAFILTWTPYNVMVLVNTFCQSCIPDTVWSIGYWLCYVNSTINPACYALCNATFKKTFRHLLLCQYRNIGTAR

[2] = Antagonist activity at muscarinic M2 receptor in guinea pig left atrium assessed as dissociation constant after 45 mins; type: functional, Cavia porcellus, Cardiac atrium
Summary of the method: (§1)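 Isolated guinea pig tissues: left atrium (M2), ileum (M3) and lung strips (putative M4). Antagonist dissociation constants were calculated by the Furchgott method and reported as pKB, as mean ± SEM of four to six independent experiments. Agonist reference for the tissue responses was bethanechol.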

Cavia porcellus [3] = species: Cavia porcellus; assay: Intrinsic activity at muscarinic M2 receptor in guinea pig left atrium after 45 mins relative to bethanechol; type: tissue-based; conditions: Cardiac atrium
Summary of the method: (§2)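 Guinea pig left atrium (M2) and ileum (M3) preparations. Intrinsic activity is the ratio of the compound's maximum response to the maximum response of bethanechol in that tissue. The pD2 is the −log of the agonist concentration giving 50% of the maximum response attainable in the tissue.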

[4] = Antagonist activity at muscarinic M3 receptor in guinea pig ileum assessed as dissociation constant after 45 mins; type: functional, Cavia porcellus; summary of the method: as §1
Cavia porcellus [5] = species: Cavia porcellus; assay: Intrinsic activity at muscarinic M3 receptor in guinea pig ileum after 45 mins relative to bethanechol; type: tissue-based; summary of the method: as §2
[6] = Antagonist activity at muscarinic M4 receptor in guinea pig lung strips assessed as dissociation constant after 45 mins; type: functional, Cavia porcellus; summary of the method: as §1
Rattus norvegicus [7] = assay: Cardiovascular toxicity in anaesthetized Wistar rat assessed as changes in mean arterial pressure at 1 ug/kg, iv; type: organism-based, Artery; conditions: in vivo, 0.001 mg/kg
Rattus norvegicus [8] = assay: Cardiovascular toxicity in anaesthetized Wistar rat assessed as changes in heart rate at 1 ug/kg, iv; type: organism-based; conditions: in vivo, 0.001 mg/kg
Rattus norvegicus [9] = assay: Reduction in volume induced contraction of iv dosed anaesthetized Wistar rat urinary bladder assessed as inhibition of AUC peaks from saline baseline; type: functional; conditions: read-out: ID50 (the source's name)
Rattus norvegicus [10] = assay: Reduction in volume induced contraction of iv dosed anaesthetized Wistar rat urinary bladder assessed as inhibition of VIBC amplitudes relative to untreated control; type: functional
[11] = Agonist potency at muscarinic M3 receptor in guinea pig ileum after 45 mins; type: functional, Cavia porcellus
Summary of the method: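 Isolated guinea pig ileum (M3) functional assay. pD2 is the −log of the agonist concentration giving 50% of the maximum response attainable in that tissue. Intrinsic activity is the ratio of the agonist's maximum response to that of bethanechol. Results are mean ± SEM of four to six independent experiments.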

[12] = biological target: T2, Muscarinic acetylcholine receptor M2 (Homo sapiens, UniProt P08172); assay: Displacement of [3H]N-methylscopolamine from human muscarinic M2 receptor expressed in CHO cells after 120 mins by scintillation counting; type: cell-based
T2 sequence (P08172 whole entry): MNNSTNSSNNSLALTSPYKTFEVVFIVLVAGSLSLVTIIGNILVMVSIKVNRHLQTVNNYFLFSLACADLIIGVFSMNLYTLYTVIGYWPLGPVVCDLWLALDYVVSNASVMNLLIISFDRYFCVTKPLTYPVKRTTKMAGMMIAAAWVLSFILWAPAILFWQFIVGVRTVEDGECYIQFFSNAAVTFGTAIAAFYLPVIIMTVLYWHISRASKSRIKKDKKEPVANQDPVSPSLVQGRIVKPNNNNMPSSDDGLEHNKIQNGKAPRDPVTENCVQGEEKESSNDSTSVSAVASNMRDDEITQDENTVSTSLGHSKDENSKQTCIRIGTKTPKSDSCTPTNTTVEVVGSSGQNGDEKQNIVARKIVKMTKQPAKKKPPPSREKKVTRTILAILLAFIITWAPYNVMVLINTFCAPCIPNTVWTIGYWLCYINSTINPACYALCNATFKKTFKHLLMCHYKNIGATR

[13] = biological target: T3, Muscarinic acetylcholine receptor M5 (Homo sapiens, UniProt P08912); assay: Displacement of [3H]N-methylscopolamine from human muscarinic M5 receptor expressed in CHO cells after 120 mins by scintillation counting; type: cell-based
T3 sequence (P08912 whole entry): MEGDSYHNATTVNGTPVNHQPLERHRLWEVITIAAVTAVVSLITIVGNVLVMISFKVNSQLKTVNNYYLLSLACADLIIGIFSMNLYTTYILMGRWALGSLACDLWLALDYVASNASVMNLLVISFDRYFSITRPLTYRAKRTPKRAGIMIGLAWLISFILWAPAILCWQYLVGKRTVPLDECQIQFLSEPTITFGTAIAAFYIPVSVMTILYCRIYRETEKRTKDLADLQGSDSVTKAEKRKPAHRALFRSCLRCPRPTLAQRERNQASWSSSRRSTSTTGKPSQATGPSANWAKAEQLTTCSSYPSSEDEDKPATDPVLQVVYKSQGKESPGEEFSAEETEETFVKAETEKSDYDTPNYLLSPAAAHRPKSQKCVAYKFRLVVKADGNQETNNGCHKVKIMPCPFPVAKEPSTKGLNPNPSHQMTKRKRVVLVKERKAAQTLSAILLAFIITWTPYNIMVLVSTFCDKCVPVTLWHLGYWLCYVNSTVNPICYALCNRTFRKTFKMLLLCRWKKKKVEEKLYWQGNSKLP

[14] = Agonist potency at muscarinic M2 receptor in guinea pig left atrium after 45 mins; type: functional, Cavia porcellus, Cardiac atrium
Cavia porcellus [15] = species: Cavia porcellus; assay: Antagonist activity at muscarinic M4 receptor in guinea pig lung strips up to 10 uM after 45 mins; type: functional
Summary of the method: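 Guinea pig lung strips (putative M4) were tested for agonist activity and then for antagonism at concentrations up to 10 μM. Dissociation constants (pKB) were calculated by the Furchgott method from four to six independent experiments.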

Cavia porcellus [16] = species: Cavia porcellus
[17] = Antagonist activity at muscarinic M1 receptor in rabbit vas deferens assessed as dissociation constant after 45 mins; type: functional, Oryctolagus cuniculus

C[N+](C)(C)C[C@@H]1COC[C@@H](c2ccccc2)O1.[I-] (relative stereo)
Ki [1]: 29.5 µM
pKb [2]: 5.14
Intrinsic activity (Cavia porcellus [3]): 0
pKb [4]: <5
Intrinsic activity (Cavia porcellus [5]): 0
pKb [6]: <5

CCN(CC)CC#CCOC(=O)C(O)(c1ccccc1)C1CCCCC1 (stereo not given) [OXYBUTYNIN]
Intrinsic activity (Cavia porcellus [3]): 0
Intrinsic activity (Cavia porcellus [5]): 0
Activity (Rattus norvegicus [7]): 20%
Activity (Rattus norvegicus [8]): 7%
ED50 (Rattus norvegicus [9]): 0.347 mg/kg
Imax (Rattus norvegicus [10]): 75%

COc1ccccc1CNCCCCCCNCCCCCCCCNCCCCCCNCc1ccccc1OC [METHOCTRAMINE]
pKb [2]: 7.8
pKb [4]: 6.3
pKb [6]: 7.6

C[C@H]1COC[C@@H](C[N+](C)(C)C)O1.[I-]
Intrinsic activity (Cavia porcellus [3]): 1
pD2 [11]: 7.34
Intrinsic activity (Cavia porcellus [5]): 1

CC[C@H]1COC[C@@H](C[N+](C)(C)C)O1.[I-] (relative stereo)
Ki [12]: 6.31 µM
Ki [1]: 25.1 µM
Ki [13]: 26.3 µM
pD2 [14]: 5.62
Intrinsic activity (Cavia porcellus [3]): 1
pD2 [11]: 4.82
Intrinsic activity (Cavia porcellus [5]): 1
Activity (Cavia porcellus [15]): inactive
pD2 (Cavia porcellus [16]): inactive

CN(C)CC1COCC(c2ccccc2)(c2ccccc2)O1.O=C(O)C(=O)O (racemic)
Ki [12]: 0.0166 µM
Ki [13]: 0.00537 µM
pKb [2]: 6.95
Intrinsic activity (Cavia porcellus [3]): 0
pKb [4]: 8.24
Intrinsic activity (Cavia porcellus [5]): 0
pKb [6]: 7.02
pKb [17]: 7.86
Activity (Rattus norvegicus [7]): -18%
Activity (Rattus norvegicus [8]): 4%
ED50 (Rattus norvegicus [9]): 0.134 mg/kg
Imax (Rattus norvegicus [10]): 72%

CN(C)C[C@@H]1COC(c2ccccc2)(c2ccccc2)O1.O=C(O)C(=O)O
pKb [2]: 7.11
pKb [4]: 6.38

C[N+](C)(C)C[C@@H]1COC[C@H](C(c2ccccc2)c2ccccc2)O1 (relative stereo)
Ki [12]: 28.2 µM
Ki [1]: 11.2 µM
Ki [13]: 7.59 µM

C[N+](C)(C)C[C@@H]1COC[C@@H](C(c2ccccc2)c2ccccc2)O1 (relative stereo)
Ki [12]: 79.4 µM
Ki [1]: 17 µM
Ki [13]: 31.6 µM

C[N+](C)(C)C[C@@H]1COCC(c2ccccc2)(c2ccccc2)O1.[I-]
Ki [12]: 0.0331 µM
Ki [13]: 0.107 µM
pKb [2]: 6.67
Intrinsic activity (Cavia porcellus [3]): 0
Intrinsic activity (Cavia porcellus [5]): 0
pKb [6]: 6.62

C[N+](C)(C)C[C@H]1COCC(c2ccccc2)(c2ccccc2)O1.[I-]
Ki [12]: 0.00282 µM
Ki [13]: 0.0017 µM
pKb [2]: 7.31
Intrinsic activity (Cavia porcellus [3]): 0
pKb [4]: 8.52
Intrinsic activity (Cavia porcellus [5]): 0
pKb [6]: 6.7
pKb [17]: 8.86
Activity (Rattus norvegicus [7]): -12%
Activity (Rattus norvegicus [8]): 5%
ED50 (Rattus norvegicus [9]): 0.201 mg/kg
Imax (Rattus norvegicus [10]): 96%

C[N+](C)(C)C[C@@H]1COC[C@H](c2ccccc2)O1.[I-] (relative stereo)
Ki [1]: 12.3 µM
pKb [2]: 5.56
Intrinsic activity (Cavia porcellus [3]): 0
Intrinsic activity (Cavia porcellus [5]): 0
pKb [6]: 5.24

CN(C)C[C@@H]1COCC(c2ccccc2)(c2ccccc2)O1.O=C(O)C(=O)O
Ki [12]: 0.0955 µM
Ki [13]: 0.0813 µM
pKb [2]: 7
Intrinsic activity (Cavia porcellus [3]): 0
Intrinsic activity (Cavia porcellus [5]): 0

C[N+]1(C)CCC(OC(=O)C(c2ccccc2)c2ccccc2)CC1.[I-] [4-DAMP]
pKb [2]: 8
pKb [4]: 9.02
pKb [6]: 9.4

CC[C@@H]1COC[C@@H](C[N+](C)(C)C)O1.[I-] (relative stereo)
Ki [12]: 18.2 µM
Ki [1]: > 100 µM
Ki [13]: > 100 µM
pD2 [14]: 5.45
Intrinsic activity (Cavia porcellus [3]): 0.7
pD2 [11]: 5.19
Intrinsic activity (Cavia porcellus [5]): 1
Activity (Cavia porcellus [15]): inactive
pD2 (Cavia porcellus [16]): inactive

C[N+](C)(C)CC1COCC(c2ccccc2)(c2ccccc2)O1.[I-] (racemic)
Ki [12]: 0.00575 µM
Ki [13]: 0.00437 µM
pKb [2]: 8.21
Intrinsic activity (Cavia porcellus [3]): 0
pKb [4]: 8.34
Intrinsic activity (Cavia porcellus [5]): 0
pKb [6]: 7.77

CN(C)C[C@H]1COCC(c2ccccc2)(c2ccccc2)O1.O=C(O)C(=O)O
Ki [12]: 0.00977 µM
Ki [13]: 0.00182 µM
pKb [2]: 7.63
Intrinsic activity (Cavia porcellus [3]): 0
Intrinsic activity (Cavia porcellus [5]): 0
pKb [6]: 6.94
